We go through 37 variants from the RNAGym collection of RNA variant scans (doi:10.1126/science.aae0568).

Fewer inactive variants are shown than the library holds.

The labels stand for the following.
B1: tRNA (parent)
chain: GUUCCGUUGGCGUAAUGGUAACGCGUCUCCCUCCUAAGGAGAAGACUGCGGGUUCGAGUCCCGUACGGAACG

The variants in this data set derive from B1. Kind of data set: yeast fitness relative to wild type (ratio to wild type); higher = fitter; tRNA-Arg(CCU), competitive growth, 37 C, YPD. The essentials: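 Variants of the tRNA-Arg(CCU) gene, chemically synthesised with a 3% per-site mutation rate at 69 sites, were placed at the native genomic locus in Saccharomyces cerevisiae. The pooled strains were competed in YPD at 37°C for 24 hours in six parallel replicates. Gene amplicons from the start population and from each end population were read by 100-nucleotide paired-end sequencing. Darwinian fitness relative to wild type came from changes in genotype frequencies; genotypes needed ≥ 100 starting reads, and estimates < 0.5 were set to 0.5.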
For the variant GUUCCGUUGGCGUAAUGGUAACGCGUGUCCCUCCUAAGGAGAGGACUGCGGGUUCGAGUCCCGUACGGAACG [C27G A43G], the yeast fitness is 0.636. The result for GCUCCGUUGGCGUAAUGGUAACGCGUCUCCCUCCUAAGGAGAAGACUGCGGGUACGAGUCCCGUACGGAUCG [U2C U54A A70U] reads 0.555; that for GUUCCGCUGGCGUAAUGGUAACGGGUCUCCCUCCUAAGGAGAAGACUGCGGGUUCGAGUCCCGUACGGAACG [U7C C24G], 0.645. The result for GUUCCGUUAGAGUAAUGGUAACGCGUCUCCCUCCUAAGGAGAACACUGCGGGUUCGAGUCCCGUACGGAACG [G9A C11A G44C] reads at most 0.5; that for GGUCCGUUGGCGUAAUGGUAACGCGUCUCCGUCCUAGGGAGAAGACUGCGGGUUCGAGUCCCGUACGGAACG [U2G C31G A37G], 0.605; that for GUUGCGUUGGGGUAAUGGUAACGCGUCUCCGUCCUAAGGAGAAGACUACGGGUUAGAGUCCAGUACGGAACG [C4G C11G C31G G48A C55A C62A], at most 0.5. In the case of GUUCCGUUGGGGUAAUGGUAACGCGUCUCCCUACUAAGGAGCAGACUGCGGGUUCGAGUCCCGUACGGAACG [C11G C33A A42C] it was 0.7. Regarding GUCCCGUUGGCGUAAUGGUAACGCCUCUCCCUGCUAAGGAGAAGACUGCGGGUUCGAGUCGCGUACGGAACG [U3C G25C C33G C61G], the yeast fitness is at most 0.5. In the case of GUUCCGUUGGCGUAAUGGUAACGCGUCUUCCUACUCAGGAGCAGGCUGCGGGUUCGAGUCCCGUACGGAACG [C29U C33A A36C A42C A45G] it was at most 0.5; in that of GUUCCGCUGGCGUAAUAGUAACGCGUCUCCCUCCUAAGGAGAAGACUGCGGGUUAGAGUCCCGUACGGAACG [U7C G17A C55A], at most 0.5. The result for GUUCCGUUGGCGUAAUGGUAACGCGUCUCCCUCCUAAGGAGACGACAGCGGGUUCGAGUCCCGUACGGAACG [A43C U47A] reads 0.732. The result for GGUCCGUUGGCGUAAUGGUAACGCGUCUCCCUCCUAAGGAGAAGACUGCGGGUUCGAGUCGCGUACGGAACG [U2G C61G] reads 0.556; that for GUUCCGUAGCCGUAAUGGUAACGCGUCUACCUCCUAAGGUGAAGACUGCGGGUUGGAGUCCCGUACGGAACG [U8A G10C C29A A40U C55G], 0.533; that for GUUCCGUUGGCAUAAUGGCAACCCGUCUCCCUCCUAAGGAGAAGACUGCGGGUUCGAGUCCCGUACCGAACG [G12A U19C G23C G67C], at most 0.5. On to GUUCCGUUGCCGUAAUGGUAACGCGUGUCGCUCCUAAGGAGAAGACUGCGGGUUCGAAUCCCGUACGGAACG [G10C C27G C30G G58A], for which the yeast fitness is 0.557. In the case of GUUCCGUUGGCGCAAUGGUAACGCGUCUCCCUCCAAAGGAGAAGACUGCGGGUUCGAGUCCCGUACGGAGCG [U13C U35A A70G] it was at most 0.5; in that of GUUCCGUUGGCGUAAUGGUAACGCGUCUCCGUCCUUAGGAGAAGACUGCGGGUUCGAGUCCCGUACGGAACG [C31G A36U], 0.615; in that of GUUCCGUUGGCGUAAUGGUAACGCGUCUCCCUCCUUAGGAGCGGACUGCGGGUUCGAGUCCCGCACGGACCG [A36U A42C A43G U64C A70C], 0.559. In the case of GUUCCGUUGGCGUAAUGGUAACGCGAAUCCCUCCUAAGGAGAAGACUGCGGGUUCGAGUCCCGUACGGAACG [U26A C27A] it was 0.671. The result for GUUCCGUUGGCGUAAAGCUAACGCGUCUCCUUCCUAAGGAGAAGACUGCGCGUUCGAGUCCCGUACGGAACG [U16A G18C C31U G51C] reads at most 0.5; that for GUUCCGUUGGCGUAAUGGUAAUGCGUCUCCGUCCUAAGGAGAAGACUGCGGGUUCGAGUCCCGAAAGGAACG [C22U C31G U64A C66A], at most 0.5; that for GUUCCGUUGGCCUAAUGGUCACGCGUCUCCGUCCUAAGGAGAAGACUGCGGGUUCGAGUCCCGUGCGGAACG [G12C A20C C31G A65G], 0.527. Consider GGUCCGUUGGCGUAAUGGUAACGGGUCUGCGUCCUAAGGAGAAGACUGCGGGUUCGAGUCCCGCACGGAACG [U2G C24G C29G C31G U64C], for which the yeast fitness is at most 0.5. In the case of GUUCCGUUGGCGUAAUGGUAACGCGUCUCUCUCCUAAGGAGACGACUGCGGGUUCGAGUCCCGUACGGAUCG [C30U A43C A70U] it was 0.556; in that of GUUCCGUUGGCGUAAUGGUAACCCGUCUCCCUUCUAAGGAGAAGACUGCGGGUUCGUGUCCCGUACAGAACG [G23C C33U A57U G67A], 0.512. In the case of GUUCCGUUGGCGUAAUGGAAACGCGUCUCCCUCCUAAGCAGAAGACUGCGGGUUCGAGUCCCGUACGGAACG [U19A G39C] it was 0.742. The result for GUUCCGUUGGCGUAAUGGUAACGCGUCUCCCUCCUAAGGCGAAGACUGCGGGUUCGAGUCCCGUACGGAACG [A40C] reads 1.

For GUUGAGUUGGCGUAAAAGUAACGCGUCUCCCUCCUAAGGAGAAGACUGCAGGUUCGAGUCCCGUACGGAACG [C4G C5A U16A G17A G50A], the yeast fitness was at most 0.5.

As for GUUGCGUUGGCGUAAUGGUAACCCGUCUCCCUCCUAAGGAGAAGACUGCGGGUUCGAGUCGCGUACGGAACG [C4G G23C C61G], the yeast fitness was at most 0.5. In the case of GUUCCGUUGGCGUAAUGGUAACGGGUCUCCCUCCUAAGAAGAAGACUGCGGGUUCGAGUCCCGUACGGACCG [C24G G39A A70C] it was at most 0.5.

In the case of GUUGCGUUGGCGUAAUGGUAACGCGUCUCCCUCCUAAGGAGAAGGCUGCGGGUACGAGUCCCGUACGGAACG [C4G A45G U54A], the yeast fitness is at most 0.5. In the case of GUUCCGUUGGCGUAAUGGUAACGCGUCUCCCUCCUUAGGAGAAGACUGCGGGUUUGAGUCCCGUACGGAACG [A36U C55U] it was 0.658; in that of GUUCCGUUGGCGUAAUGGUAACGCGUCUCCCUCCUAAGGAGAAGACUGCGGGUUCGUGUCCCGUACGGAACG [A57U], 0.731; in that of GUUCCGUUGGCGGAAUGGUAACGCCUCUCCCUCCUAAGGAGAAGACUGCGGGUUCGAGUCCCGUACGGAACG [U13G G25C], 0.797. In the case of GUUCCGUUGGGGUAAUGGUAACGCGUCUCCCUCCUAAGGAGAAGACUGCGGGUCCGAGUCCCGUACGGAACG [C11G U54C] it was 0.512. For the variant GUUCGGUUGGCGUAAUGGUAACGCGUCUCCCUCCUAAGGAGAAGACCGCGGGUUCGAGUCCCGUAUGGAACG [C5G U47C C66U], the yeast fitness amounted to 0.627. The result for GUUCCGUUGGCGUAAUGGUAACGCGUCUCCCUCCUAAGGUGAAGACUGCGGGUACGAGUGCCGUACCGAACG [A40U U54A C60G G67C] reads 0.599.
